The conditions of series [1]: cited from earlier work.
Series [2] relates to nasal epithelial cell layers. The settings on record: cited from earlier work.
For series [3], the system named is epithelial cells. The note with it: cited from earlier work.
Series [4] concerns epithelial cell layers. The settings on record: cited from earlier work.
For series [5], the system named is Caco-2 epithelial cell layers. As to the kind of experiment: Permeability of fluorescent markers. The series is classed as cell-based. The note with it: Caco-2 layers. In short, it runs like this:
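Caco-2 cells (passage 35–39) were grown 21 days on collagen-coated 0.33 cm2 inserts (0.4 µm pores) and equilibrated 30 min in warm HBSS. Test compound with FD-4 (0.25 mM) or other marker in HBSS was applied apically. Basolateral fluorescence (ex 485/em 520 nm) was read over 180 min against a calibration curve to give Papp. TEER was measured before and after. Triplicates, mean ± S.D.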
(In general: Caco-2 cells form a polarised layer with tight junctions and transporters.)

For series [6] the following is noted: 2 mM; cited from earlier work.
The conditions of series [7]: concentration of 625 µM; cited from earlier work.

The values that follow come from paper PMC9870020 (Tissue Barriers, 2022).

Take `CCCCCCCCCC(=O)[O-].[Na+]` [C10, sodium caprate]: the “Toxicity of C10” value in series [1] was “no toxicity was demonstrated”.

With L-myr-ARRWR [L-R5], the “Reversibility of TJ modulation by the peptide” value in series [2] is “rapidly reversible”. The “Size of molecules transported paracellularly with L-R5” value in series [2] (nasal epithelial cell layers in vitro, previously shown) is on record as “up to 4 kDa”. Also, the “Epithelial cytotoxicity in vitro” value in series [3] is given as “lack of epithelial cytotoxicity”. Moreover, the “Passage of the peptide across epithelial cell layers” value in series [4] is given as “not to cross epithelial cell layers”. Also, the “Molecular weight limit of opening of TJs caused by L-R5” value in series [5] (L-R5 50 µM, from sodium fluorescein, FD-4 and FD-150 permeability) amounted to 150 kDa. The “Permeability of sodium fluorescein in the presence of L-R5” value in series [5] (Figure 5, L-R5 50 µM, 180 min, mean n = 3) is given as “higher permeability compared to FD-4”.

In the case of `CCCCCCCCCCCCOS(=O)(=O)[O-].[Na+]` [SDS, Sodium dodecylsulfate], in series [6], the “Toxicity of SDS” value is recorded as “toxic”.

As to `CC(C)(C)[C@]1(O)CC2OC(=O)CC23C(=O)OC2OC(=O)[C@H](O)C231` (stereo partly shown) [bilobalide, Bilobalide], the Cytotoxicity of bilobalide entry in series [7] is listed as “no cytotoxicity”.

Consider L-myr-ARRAR [LW-5], for which the “Permeability of FD-4 (Papp) in the presence of L-R5 analogues” value in series [5] (Figure 6A, peptides 50 µM, FD-4 0.25 mM, 180 min, mean n = 3) is “significantly lower than with L-R5”.
